# Lung fibro prol – blocks proliferation of human lung fibroblasts | 85,000 compounds, 1.1% hits | AID 719 | viability, % at 10 µM | LL 47 human lung fibroblast viability, ATP luminescence; active compounds read low;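 active = viability at or below 50% in the single dose screen; inactive = viability above 50%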;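 note: compound exposure lasted 72 h before the ATP readout; 100% = median luminescence of untreated cell-only wells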
#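 Benchmarks: Cell-only wells, no compound | Test system: LL 47 human lung fibroblasts, passage 12 or lower | Input: 1,150 cells/well | Measured by: CellTiter-Glo luminescence measuring cellular ATP | Medium: IMEM, 15% FBS supplement | Schedule: Overnight attachment after seeding, then 72 h compound exposure at 37 °C | Doses: Compound addition at 0.1% DMSO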
# H69AR growth 86K – growth inhibitors of human H69AR lung tumor cells; H69AR lung tumor viability, ATP luminescence, 72 h; active compounds read low; viability, % at 10 µM; 85,000 compounds, 6% hits; AID 598;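 active = viability at or below 40%; inactive = viability above 40%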;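 note: multidrug resistant small cell line overexpressing MRP-1 efflux transporter; 100% = mean luminescence of untreated control wells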
# MT1-MMP txn act – MT1-MMP promoter transcription activation; activation factor at 10 µM; AID 750; 86,000 compounds, 0.16% hits; HT1080 MT1-MMP promoter luciferase reporter, luminescence, overnight; active compounds read high;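 active = activation factor of at least 2 for MT1-MMP transcription at 10 µM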
# Pyk2 oligo antag – antagonists of human Pyk2 oligomerization; Q14289; Q293 cells, Pyk2 FERM NanoBiT luminescence; active compounds read low; z-score (the deposit names both 25 µM and 10 µM); 99,000 compounds, 0.83% hits;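 active = Z-score of -3 or lower, scaled per plate to the spread of control and sample wells; inactive = z-score above -3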;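 note: negative z-score means lost luminescence so less FERM oligomerization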
# Jurkat viability – cytotoxic compounds reducing Jurkat cell viability. Jurkat E6.1 viability, ATP luminescence, 48 h. inhibition, % at 4 µM. 56,000 compounds, 1.2% hits;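 active = inhibition above the mean inhibition of all tested compounds plus 3 SD, cut at about 28% in these data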
# HUVEC inhibit – blocks proliferation of human endothelial cells | 86,000 compounds, 1.1% hits | viability, % at 10 µM (by protocol) | AID 648 | HUVEC proliferation, CellTiter-Glo luminescence, 72 h; active compounds read low;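 active = viability at or below 30%; inactive = viability above 30%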;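 note: 100% = median luminescence of DMSO-only cell control wells on each plate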
# * marks the source's active call; other numbers are inactive results; . = no result given. A selection: hits, their analogues and other compounds. The true share with any hit is near 5.9%.
SMILES,Lung fibro prol,H69AR growth 86K,MT1-MMP txn act,Pyk2 oligo antag,Jurkat viability,HUVEC inhibit
CC(=O)C1=C(C)Nc2ncnn2C1c1ccccc1OCc1ccccc1 (centres undefined),99,73,.,-3.1*,3,94
Cc1ccccc1C(=O)Nc1ccccc1-c1nnn(CC(=O)Nc2ccc3c(c2)OCCO3)n1,.,.,.,-2.8,.,.
CCOC(=O)c1ccc(NC(=S)NCCCN2CCCCC2)cc1,.,.,.,0.72,.,.
Cc1ccc(Nc2ccc(C(F)(F)F)cc2[N+](=O)[O-])cc1,.,.,.,-0.56,.,.
O=C(NC1CCCCC1)C(c1ccc2ncccc2c1)N(Cc1ccccc1)C(=O)c1cccs1 (centres undefined),.,.,.,-4*,.,.
CN(C)/N=C/C=C1\CC/C(=C\c2ccc(Br)cc2)C1=O,96,24*,1.4,0.64,.,82
Cc1ccc(COn2c(-c3ccc(Cl)cc3Cl)nc3ncccc32)cc1,92,39*,.,-0.99,.,83
C=C1[C@@H](C)C2[C@H](Cc3ccccc3)NC(=O)[C@]23OC(=O)CC[C@H](O)CCC[C@H](C)C/C=C/[C@H]3[C@@H]1O (some centres undefined),25*,38*,1.1,.,.,15*
Cc1c(C(=O)OC2CCCC2)[nH]c2c1C(=O)CC(c1ccco1)C2 (centres undefined),55,28*,0.4,.,100*,32
COc1ccc(-c2nnc(SCC#CCO)o2)cc1OC,97,31*,1.3,0.2,-1,102
COC(=O)c1ccc(OC)c(CSc2nnc(COc3ccc(OC)cc3)o2)c1,90,88,1.1,-1.8,1,97
Cc1occc1C(=O)Nc1sc2c(c1C(N)=O)CCC(C(C)(C)C)C2 (centres undefined),93,82,1.2,0.53,.,86
CCN(CC)c1nc2ccccc2c(N)c1-c1ccccc1,92,39*,1.2,-0.87,.,78
Cc1ccc(N2C(N)=C(C#N)C(c3cccnc3)C3=C2CC(C)(C)CC3=O)cc1 (centres undefined),79,24*,1.2,0.48,2,87
CCCOc1ccc([N+](=O)[O-])cc1C1NC(=S)NC(c2ccccc2)=C1C(=O)OCC (centres undefined),.,.,.,-4.1*,.,.
CSc1ccc(C2C(C#N)=C(N)Oc3cc4c(cc32)OCO4)cc1 (centres undefined),63,18*,1.1,-0.46,-3,59
Cc1cc(NC(=O)COC(=O)[C@H](C)NC(=O)c2ccccc2)no1,96,96,1.2,1.3,.,85
CCOC(=O)c1ccc(NC(=O)CN2C(=O)C3C4C=CC(C4)C3C2=O)cc1 (centres undefined),100,35*,.,-0.13,.,94
COc1ccccc1N1CCN(C(=O)C2CC=CCC2C(=O)O)CC1 (centres undefined),96,101,1.1,1.9,-2,95
CC1CCCC(NC(=O)COC(=O)c2ccc(S(=O)(=O)N3CCOCC3)cc2)C1C (centres undefined),102,103,1,1.4,3,98
CS(=O)(=O)c1nc(-c2ccccc2)cc(-c2ccccc2)c1C#N,40*,1.5*,1.1,-0.39,.,39
C=CCSc1nncn1/N=C/c1ccc(OC)cc1,.,94,2*,-0.57,-2,94
CC(C)OC(=O)c1nnn(-c2nonc2N)c1CN1CCCCCC1,94,80,1.1,0.82,12,99
COc1ccc(S(=O)(=O)Cc2ccccc2)cc1N,95,37*,1,0.05,-6,91
COc1cccc(C(=O)NCC2CCN(c3ccc(S(=O)(=O)N4CCOCC4)cc3)CC2)c1,92,30*,1.1,1.4,11,86
SMILES,Lung fibro prol,H69AR growth 86K,MT1-MMP txn act,Pyk2 oligo antag,Jurkat viability,HUVEC inhibit
COc1ccc(S(=O)(=O)NNC(=O)c2csc(-n3nc(C)cc3C(F)(F)F)n2)cc1,97,70,.,1.2,.,93
COc1ccc(-n2nnnc2SCC(N)=O)cc1,88,94,1,-0.18,-2,93
COc1ccccc1N1CCN(C(=O)c2c(-c3ccccc3Cl)noc2C)CC1,95,19*,1.2,-0.29,-1,82
COc1ccc(-c2nc3oc4cc(OC)ccc4c(=O)c3c(=O)n2Cc2ccco2)cc1,100,3.8*,1.1,-2.7,0,102
CCOC(=O)NC1(NCc2ccccc2)Oc2ccccc2O1,94,19*,1.1,1.5,16,77
CCCn1c(C)nc2c(c1=O)c1nc3ccccc3nc1n2CCC1=CCCCC1,86,13*,1.1,0.57,7,73
S=C(NCC1CCCCC1)Nc1cccnc1,.,.,.,0.92,.,.

# Bioassay records: PubChem BioAssay, several laboratories
